The species entered for assay [1] is Rattus norvegicus. Briefly: Channel opening activity at KATP channel in Wistar rat pancreatic islets assessed as glucose-induced residual insulin secretion at 10 uM after 90 mins by radioimmunology. The essentials:
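Islets from adult fed rats, groups of 10, preincubated 30 min at 37 °C in bicarbonate salt medium with 2.8 mM glucose, 0.5% dialyzed albumin, O2/CO2 gassed. Then incubated 90 min at 37 °C with 16.7 mM glucose plus drug. Insulin by radioimmunoassay against rat insulin standard; expressed as % of drug-free 16.7 mM glucose control; mean ± SEM (n).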

The species entered for assay [2] is Rattus norvegicus. Briefly: Channel opening activity at KATP channel in Wistar rat pancreatic islets assessed as glucose-induced residual insulin secretion at 1 uM after 90 mins by radioimmunology.
The nature of assay [3]: Channel opening activity at KATP channel in Wistar rat endothelium-denuded aortic ring assessed as relaxation of KCl-induced contraction. It counts as tissue-based. To be noted: Aorta. The essentials:
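Thoracic aortic rings (3–4 mm, endothelium-free) from adult fed rats, 37 °C, O2/CO2 95/5 gassed; isometric tension. After 60 min equilibration, contracted with 30 mM KCl; once stable, drug added cumulatively to maximal relaxation or 300 µM. Relaxation as % of KCl contraction; EC50 (50% inhibition of plateau) from dose–response curves; mean ± SEM (n).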

For assay [4], the species on record is Rattus norvegicus. Briefly: Channel opening activity at KATP channel in Wistar rat pancreatic islets assessed as increase in rubidium outflow at 10 uM by scintillation counting. Put shortly:
(§1)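 Groups of 100 islets from adult fed rats loaded 60 min at 37 °C with 86Rb in bicarbonate medium with 16.7 mM glucose and 0.5% albumin, washed three times, then perifused at 1.0 mL/min. Effluent collected in 1-min fractions from min 31 to 90, counted by scintillation along with final islet content. Output as fractional outflow rate (% of islet content per min). Glibenclamide 10 µM used as KATP blocker.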

Assay [5] is filed under the species Rattus norvegicus. Nature of the assay: Channel opening activity at KATP channel in Wistar rat pancreatic islets assessed as increase in rubidium outflow at 10 uM by scintillation counting in presence of glibenclamide. The essentials:
as §1

The source of these data is ChEMBL document CHEMBL1152669, “New R/S-3,4-dihydro-2,2-dimethyl-2H-1-benzopyrans as K(ATP) channel openers: modulation of the 4-position” (Bioorg Med Chem, 2009).

Calls of active or inactive are those of the source. The rule behind the calls is not given here.

Regarding `CC1(C)CC(NC(=S)Nc2ccc(C#N)cc2)c2cc(F)ccc2O1` (stereo unspecified), the Activity in the assay filed under Rattus norvegicus [1] is 12%; in the assay filed under Rattus norvegicus [2], 64.7%. Besides, the EC50 in assay [3] is more than 3000 nM.
The corresponding values for `CC1(C)CC(NC(=S)Nc2cccc(C#N)c2)c2cc(F)ccc2O1` (stereo unspecified) are 16.1%, 80% and 2600 nM.
The corresponding values for `CC1(C)CC(NC(=S)Nc2ccc([N+](=O)[O-])cc2)c2cc(Cl)ccc2O1` (stereo unspecified) are 10.3%, 67.3% and more than 10000 nM.
For `CC1(C)CC(NC(=S)Nc2ccsc2)c2cc(Cl)ccc2O1` (stereo unspecified), the Activity in the assay filed under Rattus norvegicus [1] worked out at 51.9%. The EC50 in assay [3] is more than 3000 nM.
Turning to `CC(N/C(=N\C#N)Nc1ccncc1)C(C)(C)C` (racemic) [PINACIDIL ANHYDROUS], the EC50 in assay [3] was 350 nM.
As for `CC1(C)CC(NC(=S)Nc2ccc(C#N)cc2)c2cc(Br)ccc2O1` (stereo unspecified), the Activity is 11.7% in the assay listed under Rattus norvegicus [1] and 57.5% in the assay listed under Rattus norvegicus [2]. In addition, the EC50 in assay [3] is more than 10000 nM.
On to `CC1(C)CC(NC(=S)Nc2ccsc2)c2cc(Br)ccc2O1` (stereo unspecified), for which, in the assay filed under Rattus norvegicus [1], the Activity stood at 44%. Further, the EC50 in assay [3] was more than 10000 nM.
The corresponding values for `CC1(C)CC(NC(=S)Nc2cccnc2)c2cc(Cl)ccc2O1` (stereo unspecified) are 50.2% and 2800 nM.
`CS/C(=N\c1ccc(Cl)cc1)NC1CC(C)(C)Oc2ccc(Br)cc21` (stereo unspecified): the Activity worked out at 40.8% in the assay listed under Rattus norvegicus [1] and 89.4% in the assay listed under Rattus norvegicus [2]. Moreover, in assay [3], the EC50 was more than 10000 nM.
The corresponding values for `CC1(C)CC(NC(=S)Nc2cccc([N+](=O)[O-])c2)c2cc(Br)ccc2O1` (stereo unspecified) are 13.5%, 64.3% and more than 10000 nM.
The corresponding values for `CC1(C)CC(N/C(=N/C#N)Nc2ccc(Cl)cc2)c2cc(Br)ccc2O1` (stereo unspecified) are 42.7%, 95.8% and 11400 nM.
As to `CC1=Nc2ccc(Cl)cc2S(=O)(=O)N1`, the Activity worked out at 73.9% in the assay listed under Rattus norvegicus [1] and 87.5% in the assay listed under Rattus norvegicus [2].
In the case of `CC1(C)CC(NC(=S)Nc2cccnc2)c2cc(F)ccc2O1` (stereo unspecified), the Activity in the assay listed under Rattus norvegicus [1] amounted to 62.1%. Moreover, the EC50 in assay [3] turned out to be 6600 nM.
On to `CS/C(=N\c1cccc(C#N)c1)NC1CC(C)(C)Oc2ccc(Br)cc21` (stereo unspecified), for which the Activity in the assay filed under Rattus norvegicus [1] is 37.7%; in the assay listed under Rattus norvegicus [2] it was 93.7%. The EC50 in assay [3] is more than 30000 nM.
The corresponding values for `CC1(C)Oc2ccc(C#N)cc2C(N2CCCC2=O)C1O` (racemic) [CROMAKALIM] are 94.4%, 95.3% and 130 nM.
The corresponding values for `CC1(C)CC(NC(=S)Nc2cccc([N+](=O)[O-])c2)c2cc(F)ccc2O1` (stereo unspecified) are 11.5%, 76.1% and more than 3000 nM.
For the molecule `CC1(C)CC(NC(=S)Nc2ccc([N+](=O)[O-])cc2)c2cc(Br)ccc2O1` (stereo unspecified), the values for the Activity in the assay filed under Rattus norvegicus [1] and in the assay filed under Rattus norvegicus [2] were 13.5% and 61.3%, respectively. Also, the EC50 in assay [3] was more than 10000 nM. For the same molecule, the result in the assay listed under Rattus norvegicus [4] was Active. Also, the outcome in the assay filed under Rattus norvegicus [5] was inactive.
Regarding `CC1(C)CC(NC(=S)Nc2cccnc2)c2cc(Br)ccc2O1` (stereo unspecified), in the assay filed under Rattus norvegicus [1], the Activity was 44.3%. The EC50 in assay [3] worked out at 3700 nM.
As for `CC1(C)CC(NC(=S)Nc2cccc(C#N)c2)c2cc(Br)ccc2O1` (stereo unspecified), the Activity is 14.2% in the assay filed under Rattus norvegicus [1] and 65.5% in the assay listed under Rattus norvegicus [2]. Further, the EC50 in assay [3] was 640 nM.
For the molecule `CC1(C)CC(N/C(=N/C#N)Nc2cccc(C#N)c2)c2cc(Br)ccc2O1` (stereo unspecified), the Activity in the assay listed under Rattus norvegicus [1] is 45.3%; in the assay listed under Rattus norvegicus [2], 90.5%. The EC50 in assay [3] came out at 5200 nM.
The corresponding values for `CC1(C)CC(NC(=S)Nc2ccc(C#N)cc2)c2cc(Cl)ccc2O1` (stereo unspecified) are 10.6%, 47.8% and more than 10000 nM.
The corresponding values for `CC1(C)CC(NC(=S)Nc2cccc([N+](=O)[O-])c2)c2cc(Cl)ccc2O1` (stereo unspecified) are 14.4%, 64.3% and more than 3000 nM.
The corresponding values for `CC1(C)CC(NC(=S)Nc2cccc(C#N)c2)c2cc(Cl)ccc2O1` (stereo unspecified) are 15.8%, 66.2% and 600 nM.
As for `CC1(C)CC(NC(=S)Nc2ccc([N+](=O)[O-])cc2)c2cc(F)ccc2O1` (stereo unspecified), the figures for the Activity in the assay listed under Rattus norvegicus [1] and in the assay listed under Rattus norvegicus [2] were 10.7% and 74.3%, respectively. For the same molecule, the EC50 in assay [3] is more than 3000 nM.
